Data reported in publication PMC8009840 (Bioorganic chemistry, 2021).

Columns and labels:
KOR [1] = settings: cited from earlier work
MOR = settings: read-out: MOR Ki; cited from earlier work
KOR [2] = biological target: KOR (Mus musculus, UniProt P33534); assay: Competitive radioligand binding assay, KOR; design: species or system mice; settings: for Selectivity δ/κ: Ki ratio DOR/KOR; for Selectivity μ/κ: Ki ratio MOR/KOR
Procedure, shortened: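 Competition binding on membranes (30 μg protein) from CHO cells expressing mouse KOR or MOR, or human DOR. [3H]diprenorphine labels KOR and DOR, and [3H]naloxone labels MOR. Varied test compound in TME buffer (50 mM Tris, 3 mM MgCl2, 0.2 mM EGTA, pH 7.4), 1.5 h, 30 °C, then filtration. Nonspecific binding: 5 μM U50,488 (KOR), DAMGO (MOR), SNC80 (DOR). IC50 by nonlinear regression, converted to Ki by Cheng-Prusoff; selectivity as Ki ratios.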

human KOR = human KOR (Homo sapiens, UniProt P41145); assay: [35S]-GTPγS functional assay, KOR-expressed CHO cell membranes; type: biochemical; settings: for EC50: read-out: KOR [35S]-GTPγS binding EC50, mean ± SEM, at least three experiments; for KOR [35S]-GTPγS binding % Emax of U50,488H: relative to full agonist U50,488H (5 μM)
Procedure, shortened: (§1)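 CHO membranes (10 μg protein) incubated 1 h at 30 °C with varied test compound, GDP (15 μM) and 80 pM [35S]GTPγS; nonspecific binding with 10 μM unlabelled GTPγS. Full agonist at 5 μM for the maximal response: U50,488H (KOR), DAMGO (MOR), DPDPE (DOR). Emax is net-stimulated binding as % of that full-agonist stimulation. Mean ± SEM of at least three experiments.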

rat MOR = rat MOR (Rattus norvegicus, UniProt P33535); assay: [35S]-GTPγS functional assay, MOR-expressed CHO cell membranes; type: biochemical; settings: for EC50: read-out: MOR [35S]-GTPγS binding EC50, mean ± SEM, at least three experiments; for MOR [35S]-GTPγS binding % Emax of DAMGO: relative to full agonist DAMGO (5 μM)
Procedure, shortened: as §1

mouse DOR = mouse DOR (Mus musculus, UniProt P32300); assay: [35S]-GTPγS functional assay, DOR-expressed CHO cell membranes; type: biochemical; settings: for EC50: read-out: DOR [35S]-GTPγS binding EC50, mean ± SEM, at least three experiments; for DOR [35S]-GTPγS binding % Emax of DPDPE: relative to full agonist DPDPE (5 μM)
Procedure, shortened: as §1

Structure (SMILES) | μ/κ Ki ratio (KOR [1]) | Ki (KOR [1]; read-out: KOR Ki) [nM] | Ki (MOR) [nM] | Selectivity δ/κ (KOR [2]) | Selectivity μ/κ (KOR [2]) | EC50 (human KOR) [nM] | KOR [35S]-GTPγS binding % Emax of U50,488H (human KOR) [%] | EC50 (rat MOR) [nM] | MOR [35S]-GTPγS binding % Emax of DAMGO (rat MOR) [%] | EC50 (mouse DOR) [nM] | DOR [35S]-GTPγS binding % Emax of DPDPE (mouse DOR) [%]
CN(C(=O)/C=C/c1ccoc1)[C@@H]1CC[C@@]2(O)[C@H]3Cc4cccc5c4[C@@]2(CCN3CC2CC2)[C@H]1O5 [CT-18] | 355 | 1.5 | 533 |  |  |  |  |  |  |  | 
Cl.O=C(N[C@@H]1CC[C@@]2(O)[C@H]3Cc4cccc5c4[C@@]2(CCN3CC2CC2)[C@H]1O5)c1ccnc(Cl)c1 [Compound 6a, 17-Cyclopropylmethyl-4,5α-epoxy-14β-hydroxy-6β-{[4′-(2′-chloropyridyl)]carboxamido}morphinan hydrochloride] |  |  |  | 203 | 1.8 |  |  |  |  |  | 
O=C(N[C@@H]1CC[C@@]2(O)[C@H]3Cc4cccc5c4[C@@]2(CCN3CC2CC2)[C@H]1O5)c1ccnc(Br)c1 [Compound 6b, 17-Cyclopropylmethyl-4,5α-epoxy-14β-hydroxy-6β-{[4′-(2′-bromopyridyl)]carboxamido}morphinan] |  |  |  | 280 | 3.3 | 81.9 ± 9.09 | 99.27 ± 2.79 | 291 ± 42 | 33.62 ± 3.92 | 2680 ± 689 | 145.10 ± 12.31
N#Cc1cc(C(=O)N[C@@H]2CC[C@@]3(O)[C@H]4Cc5cccc6c5[C@@]3(CCN4CC3CC3)[C@H]2O6)ccn1 [Compound 6c, 17-Cyclopropylmethyl-4,5α-epoxy-14β-hydroxy-6β-{[4′-(2′-cyanopyridyl)]carboxamido}morphinan] |  |  |  | 551 | 9.5 | 92 ± 8.47 | 100.20 ± 2.37 | 338 ± 31.1 | 26.48 ± 3.73 | 1850 ± 152 | 113.90 ± 3.10
Cc1cc(C(=O)N[C@@H]2CC[C@@]3(O)[C@H]4Cc5cccc6c5[C@@]3(CCN4CC3CC3)[C@H]2O6)ccn1 [Compound 6d, 17-Cyclopropylmethyl-4,5α-epoxy-14β-hydroxy-6β-{[4′-(2′-methylpyridyl)]carboxamido}morphinan] |  |  |  | 38.0 | 0.41 |  |  |  |  |  | 
COc1cc(C(=O)N[C@@H]2CC[C@@]3(O)[C@H]4Cc5cccc6c5[C@@]3(CCN4CC3CC3)[C@H]2O6)ccn1 [Compound 6e, 17-Cyclopropylmethyl-4,5α-epoxy-14β-hydroxy-6β-{[4′-(2′-methoxypyridyl)]carboxamido}morphinan] |  |  |  | 67.9 | 0.53 |  |  |  |  |  | 
